Activity calls are given as the source filed them. The calls are words filed in the database; no cut-off is given here.
Legend:
[1] = system: A549; test: Effect on B-Raf level in human A549 cells at five times IC50 value after 12 to 24 hrs by Western blot analysis; assay type: ADME, cell-based
Method in brief: (§1)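 MPER lysates with protease/phosphatase inhibitors. 15 µg protein per lane on reducing 10% SDS gels, transferred to PVDF, immunoblotted, HRP chemiluminescent detection.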

[2] = target: T1, Heat shock protein HSP90 (Homo sapiens) (UniProt P07900+P08238); test: Inhibition of Hsp90 in human A549 cells assessed as decrease in c-Raf levels at five times IC50 value after 24 hrs by Western blot analysis; assay type: cell-based; method in brief: as §1
[3] = system: A549; test: Cytotoxicity against human A549 cells assessed as cell growth inhibition after 72 hrs by MTS assay; assay type: functional, cell-based; conditions: A549, 72 h
Method in brief: (§2)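 Cells grown to confluence, seeded at 2000 cells/well and left overnight to attach. Compound added across a concentration range in DMSO (1% final), then 72 h at 37 °C, 5% CO2. Growth read by MTS/PMS relative to 1% DMSO wells (100% growth). IC50 taken from two separate experiments, each in triplicate.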

[4] = target: T1, Heat shock protein HSP90 (Homo sapiens); test: Inhibition of Hsp90 in human A549 cells assessed as decrease in Her2 levels at five times IC50 value after 24 hrs by Western blot analysis; assay type: cell-based; method in brief: as §1
[5] = target: T1, Heat shock protein HSP90 (Homo sapiens); test: Inhibition of Hsp90 in human A549 cells assessed as decrease in EGFR levels at five times IC50 value after 24 hrs by Western blot analysis; assay type: cell-based; method in brief: as §1
[6] = system: MCF7; test: Effect on Hsp90 expression in human MCF7 cells at 0.5 to 5 times IC50 value after 12 hrs by western blot analysis; assay type: ADME, cell-based; conditions: mcf7, 12 h
Method in brief: (§3)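 MPER lysates. 15 µg protein per lane, reducing 10% SDS-PAGE, PVDF transfer, immunoblot for EGFR, Her2, C-Raf and Hsp90, chemiluminescent detection.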

[7] = target: T1, Heat shock protein HSP90 (Homo sapiens); test: Inhibition of Hsp90 in human MCF7 cells assessed as decrease in C-Raf levels at five times IC50 value after 12 hrs by Western blot analysis; assay type: cell-based; method in brief: as §3
[8] = system: MRC5; test: Cytotoxicity against human MRC5 cells assessed as cell growth inhibition after 72 hrs by MTS assay; assay type: cell-based; conditions: MRC5, 72 h; method in brief: as §2
[9] = system: MCF7; test: Cytotoxicity against human MCF7 cells assessed as cell growth inhibition after 72 hrs by MTS assay; assay type: functional, cell-based; conditions: MCF7, 72 h; method in brief: as §2
[10] = target: T1, Heat shock protein HSP90 (Homo sapiens); test: Inhibition of Hsp90 in human MCF7 cells assessed as decrease in EGFR levels at five times IC50 value after 12 hrs by Western blot analysis; assay type: cell-based; method in brief: as §3
[11] = target: T1, Heat shock protein HSP90 (Homo sapiens); test: Inhibition of Hsp90 in human A549 cells assessed as decrease in Her2 levels at five times IC50 value after 12 hrs by Western blot analysis; assay type: cell-based
[12] = target: T1, Heat shock protein HSP90 (Homo sapiens); test: Inhibition of Hsp90 in human A549 cells assessed as decrease in C-Raf levels at five times IC50 value after 12 hrs by Western blot analysis; assay type: cell-based
[13] = target: T1, Heat shock protein HSP90 (Homo sapiens); test: Inhibition of Hsp90 in human MCF7 cells assessed as decrease in Her2 levels at five times IC50 value after 12 hrs by Western blot analysis; assay type: cell-based; method in brief: as §3
[14] = target: T1, Heat shock protein HSP90 (Homo sapiens); test: Inhibition of Hsp90 in human A549 cells assessed as decrease in EGFR levels at five times IC50 value after 12 hrs by Western blot analysis; assay type: cell-based
[15] = Cytotoxicity against human SKBR3 cells by MTS assay; conditions: SK-BR-3
[16] = target: T2, B-raf/RAF proto-oncogene serine/threonine-protein kinase (Homo sapiens) (UniProt P04049+P15056); test: Inhibition of B-Raf/C-Raf in human A549 cells assessed as decrease in phosphorylated ERK levels at five times IC50 value after 12 hrs by Western blot analysis; assay type: cell-based
T2 sequence (P04049 whole entry, looked up): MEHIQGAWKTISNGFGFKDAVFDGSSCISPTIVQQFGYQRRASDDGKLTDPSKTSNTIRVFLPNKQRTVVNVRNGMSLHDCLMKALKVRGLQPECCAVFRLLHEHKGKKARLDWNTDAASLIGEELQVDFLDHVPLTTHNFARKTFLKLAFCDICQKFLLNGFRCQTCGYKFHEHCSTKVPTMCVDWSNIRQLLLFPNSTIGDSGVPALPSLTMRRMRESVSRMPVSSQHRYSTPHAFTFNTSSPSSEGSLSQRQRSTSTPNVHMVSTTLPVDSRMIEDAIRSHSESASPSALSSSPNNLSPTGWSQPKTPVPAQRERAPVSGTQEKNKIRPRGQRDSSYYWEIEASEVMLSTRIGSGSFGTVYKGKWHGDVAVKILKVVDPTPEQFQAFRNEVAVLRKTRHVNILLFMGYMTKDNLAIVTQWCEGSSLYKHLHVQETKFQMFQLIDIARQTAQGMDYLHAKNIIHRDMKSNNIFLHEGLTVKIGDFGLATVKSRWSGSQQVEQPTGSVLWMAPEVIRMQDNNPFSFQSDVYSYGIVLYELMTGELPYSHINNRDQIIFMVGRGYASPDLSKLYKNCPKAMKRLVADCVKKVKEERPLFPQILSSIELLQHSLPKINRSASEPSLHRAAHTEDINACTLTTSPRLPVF
T2 sequence (P15056 whole entry, looked up): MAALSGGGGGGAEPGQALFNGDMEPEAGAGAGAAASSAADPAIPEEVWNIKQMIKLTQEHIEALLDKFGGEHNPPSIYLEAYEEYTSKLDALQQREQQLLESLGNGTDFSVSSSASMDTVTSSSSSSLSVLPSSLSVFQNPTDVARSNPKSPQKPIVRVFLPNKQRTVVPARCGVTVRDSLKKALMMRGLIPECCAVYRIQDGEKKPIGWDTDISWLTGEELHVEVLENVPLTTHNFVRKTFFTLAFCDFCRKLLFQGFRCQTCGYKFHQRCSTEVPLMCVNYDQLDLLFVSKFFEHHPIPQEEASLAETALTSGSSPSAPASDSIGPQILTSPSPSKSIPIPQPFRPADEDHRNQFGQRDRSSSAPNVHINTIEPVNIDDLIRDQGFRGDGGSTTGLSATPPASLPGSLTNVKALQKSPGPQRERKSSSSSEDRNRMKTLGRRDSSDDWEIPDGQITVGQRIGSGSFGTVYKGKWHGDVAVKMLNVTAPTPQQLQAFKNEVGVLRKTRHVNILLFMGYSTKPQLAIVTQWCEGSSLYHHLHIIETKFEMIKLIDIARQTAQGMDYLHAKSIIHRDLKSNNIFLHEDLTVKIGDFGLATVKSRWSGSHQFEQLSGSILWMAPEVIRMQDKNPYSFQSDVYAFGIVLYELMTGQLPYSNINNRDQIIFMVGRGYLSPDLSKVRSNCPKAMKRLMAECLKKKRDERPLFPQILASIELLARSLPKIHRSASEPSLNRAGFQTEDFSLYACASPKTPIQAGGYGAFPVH

[17] = target: T2, B-raf/RAF proto-oncogene serine/threonine-protein kinase (Homo sapiens); test: Inhibition of B-Raf/C-Raf in human A549 cells assessed as effect on phosphorylated ERK levels at five times IC50 value after 24 hrs by Western blot analysis; assay type: cell-based; method in brief: as §1
[18] = target: T2, B-raf/RAF proto-oncogene serine/threonine-protein kinase (Homo sapiens); test: Inhibition of B-Raf/C-Raf in human A549 cells assessed as effect on phosphorylated MEK levels at five times IC50 value after 24 hrs by Western blot analysis; assay type: cell-based; method in brief: as §1
[19] = target: T2, B-raf/RAF proto-oncogene serine/threonine-protein kinase (Homo sapiens); test: Inhibition of B-Raf/C-Raf in human A549 cells assessed as decrease in phosphorylated MEK levels at five times IC50 value after 12 hrs by Western blot analysis; assay type: cell-based
[20] = target: T1, Heat shock protein HSP90 (Homo sapiens); test: Inhibition of Hsp90 in human A549 cells assessed as effect on EGFR levels at five times IC50 value after 2 to 12 hrs by Western blot analysis; assay type: cell-based
Method in brief: (§4)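 Lysed in MPER with protease/phosphatase inhibitors, clarified at 14,000g. 15 µg protein per lane run on reducing 10% gels, transferred to PVDF, immunoblotted, detected by HRP chemiluminescence.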

[21] = target: T2, B-raf/RAF proto-oncogene serine/threonine-protein kinase (Homo sapiens); test: Inhibition of B-Raf/C-Raf in human A549 cells assessed as decrease in phosphorylated ERK levels at five times IC50 value by Western blot analysis; assay type: cell-based; conditions: TDE = time-dependent effect
[22] = target: T1, Heat shock protein HSP90 (Homo sapiens); test: Inhibition of Hsp90 in human A549 cells assessed as effect on Her2 protein degradation at 0.5 to 5 times IC50 value after 12 hrs by western blot analysis; assay type: cell-based; method in brief: as §3
[23] = target: T1, Heat shock protein HSP90 (Homo sapiens); test: Inhibition of Hsp90 in human A549 cells assessed as decrease in C-Raf levels at five times IC50 value after 2 to 12 hrs by Western blot analysis; assay type: cell-based; method in brief: as §4
[24] = target: T1, Heat shock protein HSP90 (Homo sapiens); test: Inhibition of Hsp90 in human PC3MM2 cells upto 100 uM by luciferase refolding assay; assay type: cell-based
Method in brief: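 Luciferase-expressing PC3-MM2 cells heat-denatured at 50 °C for 8–12 min until luminescence fell to 1% of initial. 60,000 cells/100 µL added to compound (0–100 µM, 1% DMSO final) and left 1 h to recover. Luciferin/ATP/CoA reagent then added and luminescence read at once. Refolding expressed relative to 1% DMSO wells; triplicate points fitted to dose-response curves.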

[25] = target: T1, Heat shock protein HSP90 (Homo sapiens); test: Inhibition of Hsp90 in human A549 cells assessed as effect on c-Raf protein degradation at 0.5 to 5 times IC50 value after 12 hrs by western blot analysis; assay type: cell-based; method in brief: as §3
[26] = target: T2, B-raf/RAF proto-oncogene serine/threonine-protein kinase (Homo sapiens); test: Inhibition of B-Raf/C-Raf in human A549 cells assessed as decrease in phosphorylated MEK levels after 12 hrs by Western blot analysis; assay type: cell-based
[27] = system: A549; test: Effect of total Akt levels in human A549 cells at five times IC50 value after 2 to 12 hrs by Western blot analysis; assay type: ADME, cell-based; method in brief: as §4
[28] = target: T1, Heat shock protein HSP90 (Homo sapiens); test: Inhibition of Hsp90 in human MCF7 cells assessed as effect on c-Raf protein degradation at 0.5 to 5 times IC50 value after 12 hrs by western blot analysis; assay type: cell-based; method in brief: as §3
[29] = system: A549; test: Effect on total Mek level in human A549 cells at five times IC50 value after 2 to 12 hrs by western blot analysis; assay type: ADME, cell-based; method in brief: as §4
[30] = target: T2, B-raf/RAF proto-oncogene serine/threonine-protein kinase (Homo sapiens); test: Inhibition of B-Raf/C-Raf in human A549 cells assessed as decrease in phosphorylated ERK levels after 12 hrs by Western blot analysis; assay type: cell-based
[31] = target: T2, B-raf/RAF proto-oncogene serine/threonine-protein kinase (Homo sapiens); test: Inhibition of B-Raf/C-Raf in human A549 cells assessed as decrease in phosphorylated MEK levels at five times IC50 value by Western blot analysis; assay type: cell-based; conditions: TDE = time-dependent effect
[32] = target: T1, Heat shock protein HSP90 (Homo sapiens); test: Inhibition of Hsp90 in human MCF7 cells assessed as effect on EGFR protein degradation at 0.5 to 5 times IC50 value after 12 hrs by western blot analysis; assay type: cell-based; method in brief: as §3
[33] = system: A549; test: Inhibition of PI3K activity in human A549 cells assessed as effect on phosphorylated Akt level at five times IC50 value after 2 to 12 hrs by Western blot analysis; assay type: cell-based; method in brief: as §4
[34] = target: T2, B-raf/RAF proto-oncogene serine/threonine-protein kinase (Homo sapiens); test: Inhibition of B-Raf/C-Raf heterodimerization in human A549 cells at five times IC50 value after 24 hrs by SDS-PAGE/Western blot analysis; assay type: cell-based
Method in brief: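 Lysed in 0.1% NP40, 50 mM Tris pH 7.5, 150 mM NaCl with inhibitors. 500 µg protein incubated with B-Raf antibody overnight at 4 °C, captured on Protein G beads for 3 h at 4 °C, washed, eluted, then SDS-PAGE and immunoblot for c-Raf.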

[35] = system: A549; test: Effect on total Erk level in human A549 cells at five times IC50 value after 2 to 12 hrs by western blot analysis; assay type: ADME, cell-based; method in brief: as §4
[36] = target: T1, Heat shock protein HSP90 (Homo sapiens); test: Inhibition of Hsp90 in human MCF7 cells assessed as effect on Her2 protein degradation at 0.5 to 5 times IC50 value after 12 hrs by western blot analysis; assay type: cell-based; method in brief: as §3
[37] = target: T1, Heat shock protein HSP90 (Homo sapiens); test: Inhibition of Hsp90 in human A549 cells assessed as effect on EGFR protein degradation at 0.5 to 5 times IC50 value after 12 hrs by western blot analysis; assay type: cell-based; method in brief: as §3

## CCCS(=O)(=O)Nc1ccc(F)c(C(=O)c2c[nH]c3ncc(-c4ccc(Cl)cc4)cc23)c1F [VEMURAFENIB]
[1]
  Activity: Non-toxic

## Cc1c(OC2CCN(C)CC2)ccc2cc(NC(=O)Nc3cccc(-c4ccccc4)c3)c(=O)oc12
[2]
  inhibition: Active
[3]
  IC50: 60 nM
[4]
  inhibition: Active
[5]
  inhibition: Active

## Cc1c(OC2CCN(C)CC2)ccc2cc(NC(=O)Nc3ccccc3)c(=O)oc12
[3]
  IC50: 240 nM
[6]
  Activity: Non-toxic
[7]
  inhibition: Active
[8]
  IC50: 3600 nM
[9]
  IC50: 770 nM
[10]
  inhibition: Active
[11]
  inhibition: Active
[12]
  inhibition: Active
[13]
  inhibition: Active
[14]
  inhibition: Active

## CO[C@@H]1[C@@H](OC(N)=O)[C@@H](O)[C@H](Oc2ccc3c(O)c(NC(=O)c4ccc(O)c(CC=C(C)C)c4)c(=O)oc3c2C)OC1(C)C [NOVOBIOCIN]
[15]
  IC50: 700000 nM

## COc1cccc(-c2cccc(NC(=O)Nc3cc4ccc(OC5CCN(C)CC5)c(C)c4oc3=O)c2)c1
[3]
  IC50: 280 nM
[16]
  inhibition: Active
[17]
  inhibition: inactive
[18]
  inhibition: inactive
[19]
  inhibition: Active

## N#Cc1c(Oc2ccc(F)c(NC(=O)Cc3cccc(C(F)(F)F)c3)c2)ccc2nc(NC(=O)C3CC3)sc12
[3]
  IC50: 1700 nM
[1]
  Activity: Non-toxic

## COc1cccc(-c2cc(NC(=O)Nc3cc4ccc(OC5CCN(C)CC5)c(C)c4oc3=O)ccc2OC)c1
[3]
  IC50: 150 nM
[20]
  inhibition: inactive
[21]
  inhibition: tde
[22]
  inhibition: inactive
[23]
  inhibition: inactive
[24]
  inhibition: inactive
[25]
  inhibition: inactive
[26]
  inhibition: Dose-dependent effect
[27]
  Activity: Non-toxic
[28]
  inhibition: inactive
[8]
  IC50: 4300 nM
[29]
  Activity: Non-toxic
[30]
  inhibition: Dose-dependent effect
[9]
  IC50: 170 nM
[31]
  inhibition: tde
[32]
  inhibition: inactive
[33]
  Activity: inactive
[34]
  inhibition: Active
[35]
  Activity: Non-toxic
[36]
  inhibition: inactive
[37]
  inhibition: inactive

## COc1ccc(NC(=O)Nc2cc3ccc(OC4CCN(C)CC4)c(C)c3oc2=O)cc1-c1ccccc1
[3]
  IC50: 410 nM
[16]
  inhibition: Active
[17]
  inhibition: inactive
[18]
  inhibition: inactive
[19]
  inhibition: Active

— ChEMBL document CHEMBL3769404, “Novobiocin Analogues That Inhibit the MAPK Pathway” (J Med Chem, 2016)
